Screens from PubChem.
Hits are enriched below; roughly 2.1% of the tested compounds scored in any of these assays.
RanGTP-Impb inh: disruptors of Ran-importin-beta complex formation – biochemical, FRET, CFP-Ran, YFP-importin-beta, homogeneous, primary screen; cell-free CFP-Ran/YFP-importin-beta FRET ratio; inhibition, % (test concentration not listed); 300,000 tested, 1.1% active; AID 2216;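 active = more than half of the replicate wells show a fall in the fluorescence ratio signal beyond about 16%, limit read from the data, passing the limit was not always enough; inconclusive = exactly half of the replicate wells pass the set limit; inactive = fewer than half of replicates pass the limit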;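 also: 0% = DMSO wells and 100% = Ran loaded with GDP instead of GTP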
KLK7 zymogen act: activates the human kallikrein-7 zymogen; activation, % at 7 µM; purified proKLK7, EDANS-DABCYL substrate fluorescence; 100% is mature enzyme control, 0% vehicle; 370,000 tested, 0.9% active; P49862;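 active = activation above the mean of all tested compounds plus 3 SD, computed per campaign excluding outliers beyond control limits, cut at about 13% in these data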
Runt-CBFb FRET: blocks binding of human RUNX1 Runt domain to CBFb; Q01196+Q13951; 220,000 tested, 0.46% active; AID 1496; Cerulean-Runt/Venus-CBFb FRET ratio 530/480, 1 h; inhibition, % at 20 µM;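 active = inhibition over about 50% at 20 µM in the single-dose screen, limit read from the data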;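 also: 0% = DMSO wells and 100% = excess unlabeled CBFb competitor control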
Target sequence (Q01196 whole entry, looked up, the tested form may be a part): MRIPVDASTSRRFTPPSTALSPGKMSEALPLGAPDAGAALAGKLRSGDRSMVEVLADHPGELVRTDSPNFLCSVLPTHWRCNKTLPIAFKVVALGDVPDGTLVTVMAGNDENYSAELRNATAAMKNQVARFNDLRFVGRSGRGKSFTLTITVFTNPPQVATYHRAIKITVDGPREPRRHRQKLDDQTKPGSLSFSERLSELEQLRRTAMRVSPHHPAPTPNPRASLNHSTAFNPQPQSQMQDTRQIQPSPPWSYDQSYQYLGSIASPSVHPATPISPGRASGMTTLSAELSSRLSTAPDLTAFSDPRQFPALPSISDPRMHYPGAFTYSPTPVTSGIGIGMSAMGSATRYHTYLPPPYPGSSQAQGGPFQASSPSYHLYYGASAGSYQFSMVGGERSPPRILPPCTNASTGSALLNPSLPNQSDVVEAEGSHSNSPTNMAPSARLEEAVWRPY
Target sequence (Q13951 whole entry, looked up, the tested form may be a part): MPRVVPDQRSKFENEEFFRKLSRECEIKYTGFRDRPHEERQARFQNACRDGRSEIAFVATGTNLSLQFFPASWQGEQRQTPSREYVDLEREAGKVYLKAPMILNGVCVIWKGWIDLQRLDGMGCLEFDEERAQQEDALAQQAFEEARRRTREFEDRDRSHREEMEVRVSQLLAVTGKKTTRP
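Assay system: Cerulean-Runt domain / Medium: Tris 50 mM pH 7.5, KCl, K2SO4, 0.01% BSA / Timing: protein complex preformed 1 h, compound exposure 1 h, room temperature, dark / Measured by: FRET, excitation 422 nm, emission at 530 and 480 nm / Evaluation: loss of energy transfer signal / Control set: 5 µM unlabeled CBFb as full-inhibition high control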
Runt-SMMHC FRET: Runt domain-CBFb-SMMHC interaction inhibition | 220,000 tested, 0.74% active | inhibition, % at 20 µM | Cerulean-Runt/Venus-CBFb-SMMHC FRET ratio 530/480, 1 h | Q01196+Q13951 | AID 1434;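 active = mean inhibition across duplicate retests at 20 µM reaching about 50%, limit read from the data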;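 also: 0% = DMSO wells and 100% = wells with excess untagged CBFb-SMMHC; inhibitors lower the FRET ratio by blocking Runt binding to CBFb-SMMHC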
MEX-5 binding: C. elegans MEX-5 TCR-2 RNA binding activity; Q9XUB2; MEX-5/FITC-TCR2 RNA binding, fluorescence polarization; active compounds read low; activity score (negative = inhibition of binding), % at 10 µM; 300,000 tested, 0.38% active;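 active = inhibition past about -25% in most replicates, and total fluorescence under double the plate's negative control median, limit read from the data; inconclusive = replicates evenly split on the limit, or fluorescence at least double controls; inactive = too little inhibition in most replicates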;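 also: 0% = DMSO and -100% = 5 µM competing unlabeled TCR2 RNA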
Starred values were filed as active, the others as inactive; ? = inconclusive; nt = no result shown.

SMILES	RanGTP-Impb inh	KLK7 zymogen act	Runt-CBFb FRET	Runt-SMMHC FRET	MEX-5 binding
COc1cc(-c2cc(=O)c3c(O)c(OC)c(OC)c(O)c3o2)ccc1O	-1	-1	44	25	?
Cn1c(NNC(=O)c2cccc3ccccc23)cc(=O)n(C)c1=O	24*	0	49	93*	1
CC(=O)N1c2ccccc2C2(O)N=C(C)SC12 (configuration not stated)	nt	nt	20	52*	3
CC(=O)Nc1ccc(C(=O)NCC(c2ccco2)N(C)C)cc1 (configuration not stated)	2	0	nt	nt	-1
NC(=O)c1ccccc1OCc1cccc2ccccc12	-8	0	nt	nt	1
CCCn1nc(NC(=O)C2CCCO2)c2cc3cc(C)ccc3nc21 (configuration not stated)	56*	5	43	59*	2
CCOC(=O)[C@]12CCCCC/C=C\1N(Cc1ccc(OC)cc1)C(=O)[C@H]2CC(=O)NCCCOC	nt	0	nt	nt	nt
O=C(CC(C(=O)O)c1c[nH]c2ccccc12)c1ccccc1 (configuration not stated)	42*	-1	1	3	-1
O=C(CC1SC(=NCC2CCCO2)NC1=O)Nc1cccc2ccccc12 (configuration not stated)	-2	1	81*	0	-1
CCN1CCN(c2nc3ccccc3nc2C(C#N)C(=O)OCc2ccccc2)CC1 (configuration not stated)	20*	2	26	47	-3
COc1cccc(C(=O)Nc2cc(C(=O)NCCc3ccccc3)ccc2Cl)c1	6	0	3	7	2
O=C(Nc1cc(=O)[nH]c(=O)[nH]1)c1cc(Cl)ccc1Cl	3	0	nt	nt	-2
CCC(=O)NC(Nc1sc2c(c1C(=O)OC)CCN(C)C2)(C(F)(F)F)C(F)(F)F	66*	0	34	61*	-3
COc1ccc2nc3c(cc2c1)c(NC(=O)C1CCCO1)nn3CC(C)C (configuration not stated)	119*	2	12	61*	0
CCn1nc(NC(=O)CC(C)C)c2cc3cccc(C)c3nc21	?	0	nt	nt	0
COc1ccc(F)cc1S(=O)(=O)N1CCN(C(=O)c2ccco2)CC1	4	0	nt	nt	1
CCSC1=N/C(=C\c2ccccc2)C(=O)N1	5	-3	5	39	-40*
COc1ccc(-c2cc(C(=O)OCC(=O)NC(C)(C)C)c3ccccc3n2)cc1	7	nt	-1	-3	1
CC(C)c1ccc(-n2nc3ccc(N)cc3n2)cc1	-1	-2	2	-3	1
Cc1ccc(C)c(N2CCN(C(=O)c3ccc4nc(-c5ccco5)c(-c5ccco5)nc4c3)CC2)c1	52*	0	-3	-2	0
C#CC1(O)C2C=C(OC)C(=O)C1C(c1ccccc1)C2C (configuration not stated)	nt	0	nt	nt	nt
CCOc1ccc(C(C(=O)NC2CCCC2)N(C(=O)CNC(=O)c2ccco2)c2cccnc2)cc1 (configuration not stated)	2	0	nt	nt	1
CCOC(=O)NC(Nc1sc2c(c1C(=O)OC)CCN(C)C2)(C(F)(F)F)C(F)(F)F	57*	0	38	47	-4
CCOC(=O)c1c(NC(=O)CN(CC)CC)sc2c1CCN(C(=O)OCC)C2	-2	1	-6	-6	-2
CCN(CC)c1ccc2c(C)c(-c3ccc(N)cc3)c(=O)oc2c1	136*	0	48	64*	4
SMILES	RanGTP-Impb inh	KLK7 zymogen act	Runt-CBFb FRET	Runt-SMMHC FRET	MEX-5 binding
O=C(/C=C/c1ccc(O)c(O)c1)c1ccccc1O	-1	0	0	-7	-38*
Cn1c2ccccc2c(=O)c2ccc(C#Cc3ccc(N)cc3)cc21	86*	-16	nt	nt	3
COc1cc(OC)c(/C=C2\SC(=O)N(CC(=O)Nc3ccccc3F)C2=O)c(OC)c1	46*	-50	nt	nt	1
O=C(CSc1nncc(=O)[nH]1)Nc1cccc([N+](=O)[O-])c1	2	0	nt	nt	-1
CC1(C(=O)NS(=O)(=O)C2CC2)CCCN(C(=O)c2cccc(OC(F)(F)F)c2)C1 (configuration not stated)	nt	0	nt	nt	nt
Cc1cccn2c(=O)c(/C=C(\C#N)C(=O)NCc3ccco3)c(N3CCCCC3)nc12	2	1	65*	60*	-1
O=C(NNC(=S)NC(=O)c1ccccc1[N+](=O)[O-])c1ccccc1[N+](=O)[O-]	1	0	3	2	-21
CC(=O)c1sc(N/N=C\c2ccccc2O)nc1C	38*	1	nt	nt	-2
COc1ccccc1C(=O)NC(=S)NNC(=O)c1sc2ccccc2c1Cl	49*	0	0	-4	0
COc1ccc(-c2ncc(CN3CCC(CO)(Cc4cccc(OC)c4)CC3)cn2)cc1	82*	1	8	26	0
Cc1cc(-c2ccc(F)cc2)nc2cc(C(N)=O)nn12	0	9	2	-2	-3
CC1OC(Oc2c(-c3cc(O)c(O)c(O)c3)oc3cc(O)cc(O)c3c2=O)C(O)C(O)C1O (configuration not stated)	6	0	-27	-22	-48*
Oc1ccc(Cl)cc1C1=Nc2ccccc2N=C(c2ccco2)C1	1	0	-32	-51	-5
O=C(O)c1cc(O)c2c(c1)[C@@H]([C@H]1c3cc(C(=O)O)cc(O)c3C(=O)c3c(O[C@@H]4O[C@H](CO)[C@@H](O)[C@H](O)[C@H]4O)cccc31)c1cccc(OC3O[C@H](CO)[C@@H](O)[C@H](O)[C@H]3O)c1C2=O (some centres not stated)	-28	0	nt	nt	-100*
Cc1cc(C)c2c(=O)n(CC(=O)N3CCC(Cc4ccccc4)CC3)sc2n1	-4	nt	-15	50*	3
CNc1cncc(-c2ccc(OC)c(OC)c2)n1	nt	7	nt	nt	nt
Cc1ccc2nc(N3CCN(C=O)CC3)nc(-c3ccccc3)c2c1	54*	2	14	88*	0
CC1(C(=O)NS(=O)(=O)c2ccccc2Cl)CCN1C(=O)Cc1cccs1 (configuration not stated)	nt	1	nt	nt	nt
N#Cc1cc(Oc2cccc3cccnc23)c(-n2nnc3ccccc32)cc1C#N	21*	0	-21	-62	-3
COc1cc2c(cc1OC)C(c1ccc(-c3ccc(Cl)cc3Cl)o1)=NCC2	1	1	12	-13	-36*
O=C(Cc1cccs1)NC(Cc1c[nH]c2ccccc12)C(=O)O (configuration not stated)	1	-1	nt	nt	-3
O=C(O)C1Nc2c(C(=O)N3CCOCC3)cccc2C2C=CCC12 (configuration not stated)	1	nt	15	9	-57*
CN(C)CCNC(=O)c1onc(CSc2nc3ccccc3[nH]2)c1C(=O)NCCN(C)C	-1	-1	nt	nt	0
COc1cccc(CNC(=O)C2CC(=O)N(C3CCCCC3)C2)c1 (configuration not stated)	0	0	nt	nt	1
Oc1cccc(C=NCc2ccccc2)c1O	-3	0	13	10	0
C[C@@H]1CCCCO[C@@H](CN(C)C(=O)Nc2ccc3c(c2)OCO3)[C@@H](C)CN([C@H](C)CO)C(=O)c2cc(N(C)C)ccc2O1	nt	0	nt	nt	nt
CCN(CC)c1ccc2c(C)c(Cl)c(=O)oc2c1	108*	10	20	91*	-1
COc1cccc(/C(O)=C2/C(=O)C(=O)N(c3cc(C)on3)C2c2cccs2)c1 (configuration not stated)	1	0	77*	145*	-2
CCc1nc2ccc(C(=O)Nc3ccc(C(N)=O)cc3)cn2c1N(CCC(C)C)CCN(C)C	nt	-1	nt	nt	nt
